According to ChEMBL document CHEMBL3632619, “Angucyclines and Angucyclinones from Streptomyces sp. CB01913 Featuring C-Ring Cleavage and Expansion” (J Nat Prod, 2015):
Converted amounts (≈) assume the structure as drawn. The source made the active and inactive calls. The calls are words filed in the database; no cut-off is given here.

How the values were obtained:
M14 = assay: Cytotoxicity against human M14 cells after 72 hrs by MTS assay; type: functional, cell-based; conditions: M14, 72 h
Bacillus subtilis = assay: Antibacterial activity against Bacillus subtilis ATCC 23857 after 18 hrs by broth microdilution method; conditions: ATCC 23857, 18 h
Escherichia coli [1] = assay: Antibacterial activity against Escherichia coli JM 109 after 12 hrs by agar diffusion method; type: functional, organism-based
Outline: (§1)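 Filter-paper disc on tryptic soy agar receiving 25 µL of compound at 2 mM in H2O; plates incubated 37 °C for 12 h, then inhibition zone scored; tetracycline as positive control.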

SF-539 = assay: Cytotoxicity against human SF539 cells after 72 hrs by MTS assay; type: functional, cell-based; conditions: SF-539, 72 h
[2] = tested on: Mycolicibacterium smegmatis; assay: Antibacterial activity against Mycobacterium smegmatis ATCC 607 after 18 hrs by broth microdilution method; conditions: ATCC 607, 18 h
NCI-H226 = assay: Cytotoxicity against human NCI-H226 cells after 72 hrs by MTS assay; type: functional, cell-based; conditions: NCI-H226, 72 h
SF-295 = assay: Cytotoxicity against human SF295 cells after 72 hrs by MTS assay; type: functional, cell-based; conditions: SF-295, 72 h
Staphylococcus aureus = assay: Antibacterial activity against Staphylococcus aureus ATCC 25923 after 18 hrs by broth microdilution method; conditions: ATCC 25923, 18 h
Escherichia coli [3] = assay: Antibacterial activity against Escherichia coli ATCC 25922 after 12 hrs by agar diffusion method; type: functional, organism-based; outline: as §1
MDA-MB-468 = assay: Cytotoxicity against human MDA-MB-468 cells after 72 hrs by MTS assay; type: functional, cell-based; conditions: MDA-MB-468, 72 h

SMILES | MIC (Bacillus subtilis) | MIC [2] | MIC (Staphylococcus aureus) | IC50 (M14) | Activity (Escherichia coli [1]) | IC50 (SF-539) | IC50 (NCI-H226) | IC50 (SF-295) | Activity (Escherichia coli [3]) | IC50 (MDA-MB-468)
CO[C@@]12[C@H](COC(N)=O)C3=C(C(=O)C(C)=C(N)C3=O)N1C[C@@H]1N[C@@H]12 [MITOMYCIN] | – | – | – | 0.47 µM | – | 0.038 µM | 0.58 µM | 0.54 µM | – | 0.5 µM
CN(C)[C@@H]1C(O)=C(C(N)=O)C(=O)[C@@]2(O)C(O)=C3C(=O)c4c(O)cccc4[C@@](C)(O)[C@H]3C[C@@H]12 [TETRACYCLINE] | 13 µg/mL (≈ 29.3 µM) | 11 µg/mL (≈ 24.8 µM) | 6.7 µg/mL (≈ 15.1 µM) | – | – | – | – | – | – | –
C[C@]1(O)CC(=O)c2c(ccc3c2C(=O)c2cccc(O)c2C3=O)C1 [TETRANGOMYCIN] | 8.1 µg/mL (≈ 25.1 µM) | 9.7 µg/mL (≈ 30.1 µM) | 11 µg/mL (≈ 34.1 µM) | 2.4 µM | inactive | 3.2 µM | 7.2 µM | 12 µM | inactive | 16 µM

The next lines start with results.

MIC (Bacillus subtilis) | MIC [2] | MIC (Staphylococcus aureus) | SMILES | IC50 (M14) | Activity (Escherichia coli [1]) | IC50 (SF-539) | IC50 (NCI-H226) | IC50 (SF-295) | Activity (Escherichia coli [3]) | IC50 (MDA-MB-468)
85 µg/mL (≈ 239 µM) | 93 µg/mL (≈ 261 µM) | > 100 µg/mL | COc1cccc(C(=O)c2c(O)ccc3c2C(=O)C[C@](C)(O)C3)c1CO | > 100 µM | inactive | > 100 µM | > 100 µM | > 100 µM | inactive | > 100 µM
25 µg/mL (≈ 74.3 µM) | > 100 µg/mL | > 100 µg/mL | COc1cccc2c1C(=O)c1ccc3c(c1C2=O)C(=O)C[C@](C)(O)C3 | 9.7 µM | inactive | 10 µM | 4.6 µM | 17 µM | inactive | 27 µM
> 100 µg/mL | > 100 µg/mL | > 100 µg/mL | COc1cccc2c1C(=O)c1ccc3c(c1C2O)C(=O)C[C@](C)(O)C3 (stereo partly drawn) | 31 µM | inactive | 12 µM | 7.2 µM | 3.1 µM | inactive | 52 µM
